In article PMC11345372 (ESMO Open, 2024):
Entries after “also recorded” stand apart in the source; their conditions may differ. Like-named read-outs stand apart in the source and are kept apart here.

Tests used:
[1] = tested on: patients with solid tumors; conditions: IT; including grade 3/4 cytokine release syndrome, pyrexia, fatigue, chills, decreased lymphocyte count, nausea, injection-site pain; cited from earlier work
[2] = Serum pharmacokinetics after intratumoral LHC165, LC-MS/MS, non-compartmental; assay type: in vivo, human
Summary of the method: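 Serum concentrations of the TLR-7 agonist were measured by validated LC-MS/MS after intratumoral dosing at 100-600 μg Q2W. Dosing was alone or with anti-PD-1 antibody 400 mg IV Q4W. Parameters (Cmax, AUClast, terminal t½) were derived by non-compartmental analysis on C1D1 and C2D15. Geometric CV% was reported.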

advanced solid tumors [3] = test: Antitumor activity per RECIST v1.1; assay type: in vivo, human
Summary of the method: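 Open-label phase I/Ib in adults (≥18 y, ECOG ≤2, RECIST-measurable disease, progressed on or intolerant to standard care). The TLR-7 agonist, 100-600 μg, was given intratumorally on days 1 and 15 of 28-day cycles 1-2 and 5-6, with a pause in cycles 3-4. Combination patients also received anti-PD-1 antibody 400 mg IV over 30 min Q4W. ORR and DCR (CR+PR+SD) are given with 90% Clopper–Pearson exact CIs. PFS uses Kaplan–Meier with median, 90% CI and landmark rates.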

advanced solid tumors [4] = test: Antitumor activity per iRECIST; assay type: in vivo, human; conditions: all patients, groups pooled
Summary of the method: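 Adults with advanced solid tumours received the TLR-7 agonist intratumorally, 100-600 μg on days 1 and 15 of 28-day cycles 1-2 and 5-6, alone or with anti-PD-1 antibody 400 mg IV Q4W. Response was assessed per iRECIST. iORR and iDCR are given with 90% Clopper–Pearson exact CIs. iPFS was estimated by Kaplan–Meier with median, 90% CI and 3-24-month rates, summarised by treatment group.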

[5] = tested on: adult patients with advanced solid tumors
[6] = Aluminum level monitoring; assay type: in vivo, human; conditions: for Aluminum level, mean (standard deviation): baseline 0.26 (0.088)
[7] = tested on: adult patients with advanced solid tumors; test: Dose escalation: DLT, MTD and recommended dose for expansion; assay type: in vivo, human
Summary of the method: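 Escalation was guided by an adaptive Bayesian hierarchical logistic regression model with escalation-with-overdose-control. Dosing started at 100 μg and tested 100, 200, 400 and 600 μg intratumoral TLR-7 agonist biweekly, alone or with anti-PD-1 antibody 400 mg IV on day 1 of each 28-day cycle. AEs were graded by CTCAE v4.03. All treated patients formed the safety set. Data cut-off was 30 June 2022.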

[8] = tested on: advanced anaplastic thyroid carcinoma; conditions: immune-related response criteria; cited from earlier work
[9] = RECIST v1.1, all patients N = 45 (SA and combination groups pooled)
[10] = RECIST v1.1, all patients, groups pooled
[11] = RECIST v1.1, by treatment group
[12] = RECIST v1.1, by treatment group (SA n = 21; combination n = 24)
[13] = all grades, all patients N = 45 (SA and combination groups pooled)
[14] = all grades, by treatment group (SA n = 21; combination n = 24)
[15] = grade ≥3, all patients N = 45 (SA and combination groups pooled)
[16] = grade ≥3, by treatment group (SA n = 21; combination n = 24)
[17] = overall, 45 patients, groups pooled

CCCCCCCCCCCCCCCCCC(=O)NCCCCOn1c(CCCC)nc2c(N)nc3ccccc3c21 [MEDI9197]
Toxicities [1]: tolerable toxicities

Cc1cc(OCCOCCC(F)(F)P(=O)(O)O)ccc1CCc1cnc2c(N)nc3cc(CCC(=O)O)ccc3c2c1 [LHC165]
Dose dependence of Cmax and AUClast ([2]; 100-600 μg IT): increased in a dose-dependent manner
Accumulation in serum LHC165 after multiple IT injections ([2]; Cmax and AUClast between C1D1 and C2D15 comparable): No accumulation
Drug–drug interaction between LHC165 and spartalizumab ([2]; comparable exposure between SA and combination groups): No evidence of drug–drug interaction
Median PFS (advanced solid tumors [3]; RECIST v1.1, Kaplan–Meier, by treatment group, listed as LHC165 SA): 1.4 months
Best overall response: CR (advanced solid tumors [3]; [9]): 0 n (%)
Best overall response: PD (advanced solid tumors [3]; [9]): 27 (60.0) n (%)
Best overall response: PR (advanced solid tumors [3]; [9]): 3 (6.7) n (%)
Best overall response: SD (advanced solid tumors [3]; [9]): 5 (11.1) n (%)
Best overall response: Unknown (advanced solid tumors [3]; [9]): 10 (22.2) n (%)
DCR (CR + PR + SD) (advanced solid tumors [3]; [9]): 8 (17.8) n (%)
ORR (CR + PR) (advanced solid tumors [3]; [9]): 3 (6.7) n (%)
DCR / disease control (advanced solid tumors [3]; [10]): 17.8%
ORR (CR + PR) across all tumor types (advanced solid tumors [3]; [10]): 6.7%
Best overall response PD (advanced solid tumors [3]; [11]): 66.7%
Best overall response PR (advanced solid tumors [3]; [11]): 4.8%
Best overall response unknown (UNK) (advanced solid tumors [3]; [11]): 28.6%
Best overall response: CR (advanced solid tumors [3]; [12]): 0 n (%)
Best overall response: PD (advanced solid tumors [3]; [12]): 14 (66.7) n (%)
Best overall response: PR (advanced solid tumors [3]; [12]): 1 (4.8) n (%)
Best overall response: SD (advanced solid tumors [3]; [12]): 0 n (%)
Best overall response: Unknown (advanced solid tumors [3]; [12]): 6 (28.6) n (%)
DCR (CR + PR + SD) (advanced solid tumors [3]; [12]): 1 (4.8) n (%)
ORR (CR + PR) (advanced solid tumors [3]; [12]): 1 (4.8) n (%)
DOR, median (range) (advanced solid tumors [3]; RECIST v1.1, responders by treatment group): 3.81 (3.8-3.8) months
DOR, median (range) (advanced solid tumors [3]; RECIST v1.1, responders, all patients (SA and combination groups pooled)): 13.77 (3.8-29.7) months
Overall median PFS (advanced solid tumors [3]; all patients, groups pooled): 1.7 months
Patients who discontinued study treatment due to progressive disease (advanced solid tumors [3]; by treatment group): 71.4%
Overall median immune-related PFS (iPFS) (advanced solid tumors [4]): 1.7 months
Patients with at least one AE of any grade, regardless of relationship with LHC165 or spartalizumab ([5]; 40 of 45 patients, SA and combination groups pooled): 88.9%
Most common non-SAE: anemia ([5]; 45 patients, groups pooled): 24.4%
Most common non-SAE: pyrexia ([5]; 45 patients, groups pooled): 37.8%
Patients with at least one SAE, regardless of relationship ([5]; 45 patients, groups pooled): 22.2%
SAE suspected to be related to LHC165 and spartalizumab: grade 3 pancreatitis ([5]; 45 patients, groups pooled): 2.2%
SAE suspected to be related to the study drug: grade 3 pancreatitis, number of patients ([5]; 45 patients, groups pooled): 1 n
Patients with treatment-related AEs (TRAEs, all grades) ([5]; across all dose levels, 16 of 45 patients, groups pooled): 35.6%
Patients with non-SAEs (≥10%) ([5]; across all dose levels, 40 of 45 patients, groups pooled): 88.9%
Drug-related AE: asthenia ([5]; all 45 patients, groups pooled): 4.4%
Drug-related AE: chills ([5]; all 45 patients, groups pooled): 11.1%
Drug-related AE: pruritus ([5]; all 45 patients, groups pooled): 13.3%
Drug-related AE: pyrexia ([5]; all 45 patients, groups pooled): 22.2%
Asthenia, treatment-related AE [5, 13]: 2 (4.4) n (%)
Chills, treatment-related AE [5, 13]: 5 (11.1) n (%)
Pruritus, treatment-related AE [5, 13]: 6 (13.3) n (%)
Pyrexia, treatment-related AE [5, 13]: 10 (22.2) n (%)
TRAEs leading to discontinuation: pancreatitis [5, 13]: 1 (2.2) n (%)
≥1 AE suspected to be related to LHC165 or spartalizumab [5, 13]: 16 (35.6) n (%)
Asthenia, treatment-related AE [5, 14]: 0 n (%)
Chills, treatment-related AE [5, 14]: 1 (4.8) n (%)
Pruritus, treatment-related AE [5, 14]: 0 n (%)
Pyrexia, treatment-related AE [5, 14]: 2 (9.5) n (%)
TRAEs leading to discontinuation: pancreatitis [5, 14]: 0 n (%)
≥1 AE suspected to be related to LHC165 or spartalizumab [5, 14]: 2 (9.5) n (%)
Patients with one or more TRAE ([5]; by treatment group (2 of 21; 14 of 24)): 9.5%
Patients with at least one treatment permanent discontinuation by reason: adverse event ([5]; by treatment group (SA n = 21; combination n = 24)): 2 (9.5) n (%)
Patients who discontinued study treatment due to AE ([5]; by treatment group, SA: hypotension, not related, combination: pancreatitis, DLT): 4.8%
Patients who discontinued study treatment due to death ([5]; by treatment group, not related to treatment (respiratory failure; fatal septic shock)): 4.8%
Asthenia, treatment-related AE [5, 15]: 0 n (%)
Chills, treatment-related AE [5, 15]: 0 n (%)
Pruritus, treatment-related AE [5, 15]: 0 n (%)
Pyrexia, treatment-related AE [5, 15]: 0 n (%)
TRAEs leading to discontinuation: pancreatitis [5, 15]: 1 (2.2) n (%)
≥1 AE suspected to be related to LHC165 or spartalizumab [5, 15]: 0 n (%)
Asthenia, treatment-related AE [5, 16]: 0 n (%)
Chills, treatment-related AE [5, 16]: 0 n (%)
Pruritus, treatment-related AE [5, 16]: 0 n (%)
Pyrexia, treatment-related AE [5, 16]: 0 n (%)
TRAEs leading to discontinuation: pancreatitis [5, 16]: 0 n (%)
≥1 AE suspected to be related to LHC165 or spartalizumab [5, 16]: 0 n (%)
AE leading to dose interruption or dose adjustment: aspartate aminotransferase increased [5, 17]: 4.4%
Patients with at least one AE leading to dose interruption or dose adjustment [5, 17]: 11.1%
Patients with at least one AE leading to treatment discontinuation [5, 17]: 4.4%
AEs leading to dose interruption or dose adjustment, each of: alanine aminotransferase increased, fatigue, gastroesophageal reflux disease, hyponatremia, suspected COVID-19 ([5]; overall, 45 patients, groups pooled, each term): 2.2%
AEs specific to aluminum toxicity ([6]; LHC165 adsorbed to aluminum hydroxide): No AEs specific to aluminum toxicity were reported
Aluminum level, mean (standard deviation) ([6]; cycle 1 day 15 (C1D15)): 0.24 (0.087) μmol/L
Aluminum level, mean (standard deviation) ([6]; end of treatment): 0.30 (0.128) μmol/L
Maximum observed aluminum value during the study ([6]; mild elevation levels >1.85 μmol/L): 0.520 µmol
MTD ([7]; LHC165 100-600 μg biweekly IT, SA and with spartalizumab 400 mg Q4W): No maximum tolerated dose was reached; also recorded: not reached
Recommended dose for expansion (RDE) ([7]; biweekly IT, as SA and in combination with spartalizumab 400 mg Q4W): 600 µg
DLTs observed during dose escalation ([7]; combination: two episodes of grade 3 pancreatitis at LHC165 400 μg): No DLTs

B1: spartalizumab: humanized immunoglobulin G4 (IgG4) anti-programmed cell death protein-1 (anti–PD-1) monoclonal antibody (antibody, chains of the INN, looked up, V domains shown)
VH: EVQLVQSGAEVKKPGESLRISCKGSGYTFTTYWMHWVRQATGQGLEWMGNIYPGTGGSNFDEKFKNRVTITADKSTSTAYMELSSLRSEDTAVYYCTRWTTGTGAYWGQGTTVTVSS
VL: EIVLTQSPATLSLSPGERATLSCKSSQSLLDSGNQKNFLTWYQQKPGQAPRLLIYWASTRESGVPSRFSGSGSGTDFTFTISSLEAEDAATYYCQNDYSYPYTFGQGTKVEIK
Overall response rate (ORR) [8]: 24%
